Values joined by “and” are separate entries in the source; they are usually repeats but may differ in a detail not shown here. Equal values may be shown once.
How the values were obtained:
L1210 = test: Inhibitory activity against L1210 cell growth; format: functional, cell-based; details: Mus musculus
In short: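 L1210 cells were grown in RPMI 1640 with 2 mM glutamine and 20% heat-inactivated horse serum at 37 °C under 5% CO2. Drug was added in DMSO (0.5% final) to exponential cells seeded at 0.8×10^5 cells/mL. Coulter counts were done in triplicate at 48 h. IC50 was taken from a regression of probit % growth inhibition against log dose, from one experiment.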

P388 [1] = test: (§1) Compound was evaluated in vivo for antitumor activity after intraperitoneal administration against P388 (1303) for tumor free survivors at an optimal dose of 1 mg/kg/injection; format: functional, Mus musculus
P388 [2] = test: (§2) Compound was evaluated in vivo for antitumor activity after intraperitoneal administration against P388 (1303) for % increase in life span at an optimal dose of 1 mg/kg/injection; format: functional; details: Mus musculus, P388, ip
P388 [3] = test: as §1; format: functional, Mus musculus; remark: listed apart in the source
P388 [4] = test: (§3) Compound was evaluated in vivo for antitumor activity after intraperitoneal administration against P388 (1303) for change in body weight at an optimal dose of 1 mg/kg/injection; format: functional, Mus musculus
P388 [5] = test: Compound was evaluated in vivo for antitumor activity after intraperitoneal administration against P388/L-PAM for total dose at an optimal dose of 1 mg/kg/injection; format: functional, Mus musculus
P388 [6] = test: (§4) Compound was evaluated in vivo for antitumor activity after intraperitoneal administration against P388 (1303) for mortality range at an optimal dose of 1 mg/kg/injection; format: functional, Mus musculus
P388 [7] = test: as §2; format: functional; details: Mus musculus, P388, ip; remark: listed apart in the source
P388 [8] = test: Compound was evaluated in vivo for antitumor activity after intraperitoneal administration against P388 (1303) for total dose at an optimal dose of 1 mg/kg/injection; format: functional, Mus musculus
P388 [9] = test: (§5) Compound was evaluated in vivo for antitumor activity after intraperitoneal administration against P388 (1303) for median day of death at an optimal dose of 1 mg/kg/injection; format: functional, Mus musculus
P388 [10] = test: as §5; format: functional, Mus musculus; remark: listed apart in the source
P388 [11] = test: as §4; format: functional, Mus musculus; remark: listed apart in the source
P388 [12] = test: as §3; format: functional, Mus musculus; remark: listed apart in the source
P388 [13] = test: (§6) Compound was evaluated in vivo for antitumor activity after intraperitoneal administration against P388/L-PAM(14) for tumor free survivors at an optimal dose of 5 mg/kg/injection; format: functional, Mus musculus
P388 [14] = test: Compound was evaluated in vivo for antitumor activity after intraperitoneal administration against P388/L-PAM(12 for mortality range at an optimal dose of 5 mg/kg/injection; format: functional, Mus musculus
P388 [15] = test: Compound was evaluated in vivo for antitumor activity after intraperitoneal administration against P388/L-PAM(12 for change in body weight at an optimal dose of 1 mg/kg/injection; format: functional, Mus musculus
P388 [16] = test: Compound was evaluated in vivo for antitumor activity after intraperitoneal administration against P388/L-PAM(12 for median day of death at an optimal dose of 1 mg/kg/injection; format: functional, Mus musculus
P388 [17] = test: Compound was evaluated in vivo for antitumor activity after intraperitoneal administration against P388/L-PAM(12) for tumor free survivors at an optimal dose of 1 mg/kg/injection; format: functional, Mus musculus
P388 [18] = test: Compound was evaluated in vivo for antitumor activity after intraperitoneal administration against P388 (1313) for total dose at an optimal dose of 5 mg/kg/injection; format: functional, Mus musculus
P388 [19] = test: Compound was evaluated in vivo for antitumor activity after intraperitoneal administration against P388 (1303) for mortality range at an optimal dose of 5 mg/kg/injection; format: functional, Mus musculus
P388 [20] = test: (§7) Compound was evaluated in vivo for antitumor activity after intraperitoneal administration against P388/L-PAM(14) for change in body weight at an optimal dose of 5 mg/kg/injection; format: functional, Mus musculus
P388 [21] = test: Compound was evaluated in vivo for antitumor activity after intraperitoneal administration against P388 (1303) for tumor free survivors at an optimal dose of 5 mg/kg/injection; format: functional, Mus musculus
P388 [22] = test: (§8) Compound was evaluated in vivo for antitumor activity after intraperitoneal administration against P388/L-PAM(14) for mortality range at an optimal dose of 5 mg/kg/injection; format: functional, Mus musculus
P388 [23] = test: Compound was evaluated in vivo for antitumor activity after intraperitoneal administration against P388 (1303) for median day of death at an optimal dose of 5 mg/kg/injection; format: functional, Mus musculus
P388 [24] = test: Compound was evaluated in vivo for antitumor activity after intraperitoneal administration against P388/L-PAM(14) for median day of death at an optimal dose of 5 mg/kg/injection; format: functional, Mus musculus
P388 [25] = test: Compound was evaluated in vivo for antitumor activity after intraperitoneal administration against P388/L-PAM(14) for total dose at an optimal dose of 5 mg/kg/injection; format: functional, Mus musculus
P388 [26] = test: (§9) Compound was evaluated in vivo for antitumor activity after intraperitoneal administration against P388/L-PAM(14) for % increase in life span at an optimal dose of 5 mg/kg/injection; format: functional; details: Mus musculus, P388, ip
P388 [27] = test: as §8; format: functional, Mus musculus; remark: listed apart in the source
P388 [28] = test: as §9; format: functional; details: Mus musculus, P388, ip; remark: listed apart in the source
P388 [29] = test: as §7; format: functional, Mus musculus; remark: listed apart in the source
P388 [30] = test: Compound was evaluated in vivo for antitumor activity after intraperitoneal administration against P388 (1303) for % increase in life span at an optimal dose of 5 mg/kg/injection; format: functional; details: Mus musculus, P388, ip
P388 [31] = test: Compound was evaluated in vivo for antitumor activity after intraperitoneal administration against P388 (1303) for change in body weight at an optimal dose of 5 mg/kg/injection; format: functional, Mus musculus
P388 [32] = test: Compound was evaluated in vivo for antitumor activity after intraperitoneal administration against P388 (1303) for total dose at an optimal dose of 5 mg/kg/injection; format: functional, Mus musculus
P388 [33] = test: as §6; format: functional, Mus musculus; remark: listed apart in the source
P388 [34] = test: Compound was evaluated in vivo for antitumor activity after intraperitoneal administration against P388/L-PAM(12) for % increase in life span at an optimal dose of 1 mg/kg/injection; format: functional; details: Mus musculus, P388, ip
P388 [35] = test: Compound was evaluated in vivo for antitumor activity after intraperitoneal administration against P388/L-PAM(12) for total dose at an optimal dose of 5 mg/kg/injection; format: functional, Mus musculus
Mus musculus [36] = test: Compound was evaluated in vivo for antitumor activity against colon adenocarcinoma after injecting the compound intraperitoneally for optimal dose; format: functional
Mus musculus [37] = test: Compound was evaluated in vivo for antitumor activity against colon adenocarcinoma after injecting the compound intraperitoneally for median tumor burden; format: functional
Mus musculus [38] = test: Compound was evaluated in vivo for antitumor activity against colon adenocarcinoma after injecting the compound intraperitoneally for percent T/C; format: functional
Mus musculus [39] = test: Compound was evaluated in vivo for antitumor activity against colon adenocarcinoma after injecting the compound intraperitoneally for total dose.; format: functional
Mus musculus [40] = test: Compound was evaluated in vivo for antitumor activity against colon adenocarcinoma after injecting the compound intraperitoneally for toxicity related death.; format: functional

## COC(=O)C(Nc1ncnc2c1C(=O)C(OC)=CC2=O)C(C)C (configuration not stated)
L1210
  IC50: 0.825 µg/mL and 2.59 µM

## COC1=CC(=O)c2ncnc(NCCN(C)C)c2C1=O
L1210
  IC50: 0.316 µg/mL and 1.14 µM

## COc1cccc2c1C(=O)c1c(O)c3c(c(O)c1C2=O)C[C@@](O)(C(C)=O)C[C@@H]3O[C@H]1C[C@H](N)[C@H](O)[C@H](C)O1 [DAUNORUBICIN]
P388 [1]
  Survivors: 0
P388 [2]
  ILS at 1 mg/kg: 63%
P388 [3]
  Survivors: 0
P388 [4]
  Change in body weight: 0.3 g mouse-1
P388 [5]
  Total dose: 4 mg/kg
P388 [6]
  Mortality: 27 days
P388 [7]
  ILS at 1 mg/kg: 79%
P388 [8]
  Total dose: 4 mg/kg
P388 [9]
  Median day of death: 18
P388 [10]
  Median day of death: 19.5
P388 [11]
  Mortality: 20 days
P388 [12]
  Change in body weight: 1.4 g mouse-1

## COC(=O)C(CC(C)C)NC(=O)C(CC(C)C)Nc1ncnc2c1C(=O)C(OC)=CC2=O (configuration not stated)
L1210
  IC50: 0.581 µg/mL and 1.3 µM

## CCCC(=O)OCCNc1ncnc2c1C(=O)C(OC)=CC2=O
L1210
  IC50: 0.85 µg/mL and 2.66 µM

## CCN(CC)CCCC(C)Nc1ncnc2c1C(=O)C(OC)=CC2=O (configuration not stated)
L1210
  IC50: 0.435 µg/mL and 1.26 µM

## O=C1C(N2CC2)=C(N2CC2)C(=O)c2ncncc21
L1210
  IC50: 80 nM

## CCN(CC)CCCNc1ncnc2c1C(=O)C(OC)=CC2=O
L1210
  IC50: 0.393 µg/mL and 1.24 µM

## COC1=CC(=O)c2ncnc(NCCCN(C)CCCNc3ncnc4c3C(=O)C(OC)=CC4=O)c2C1=O
L1210
  IC50: 1250 nM

## CN(CCCNc1ncnc2c1C(=O)C(N1CC1)=C(N1CC1)C2=O)CCCNc1ncnc2c1C(=O)C(N1CC1)=C(N1CC1)C2=O
L1210
  IC50: 4.8 nM

## N[C@@H](Cc1ccc(N(CCCl)CCCl)cc1)C(=O)O [MELPHALAN]
P388 [13]
  Survivors: 0
P388 [14]
  Mortality: 31 days
P388 [15]
  Change in body weight: 0.6 g mouse-1
P388 [16]
  Median day of death: 15
P388 [17]
  Survivors: 0
P388 [18]
  Total dose: 5 mg/kg
P388 [19]
  Mortality: 34 days
P388 [20]
  Change in body weight: 0.4 g mouse-1
P388 [21]
  Survivors: 0
P388 [22]
  Mortality: 19 days
P388 [23]
  Median day of death: 24
P388 [24]
  Median day of death: 16
P388 [25]
  Total dose: 5 mg/kg
P388 [26]
  ILS at 5 mg/kg: 14%
P388 [27]
  Mortality: 34 days
P388 [28]
  ILS at 5 mg/kg: 121%
P388 [29]
  Change in body weight: 0 g mouse-1
P388 [30]
  ILS at 5 mg/kg: 118%
P388 [31]
  Change in body weight: 0.1 g mouse-1
P388 [32]
  Total dose: 5 mg/kg
P388 [33]
  Survivors: 0
P388 [34]
  ILS at 1 mg/kg: 15%
P388 [35]
  Total dose: 5 mg/kg

## O=c1[nH]cc(F)c(=O)[nH]1 [FLUOROURACIL]
Mus musculus [36]
  Optimal dose: 70 mg/kg
Mus musculus [37]
  Tumor burden: 60 mg
Mus musculus [38]
  T/C: 14%
Mus musculus [39]
  Total dose: 140 mg/kg
Mus musculus [40]
  Toxicity: 0

## COC(=O)CNc1ncnc2c1C(=O)C(OC)=CC2=O
L1210
  IC50: 1.2 µg/mL and 4.26 µM

## COC1=CC(=O)c2ncnc(NCCCN(C)C)c2C1=O
L1210
  IC50: 0.501 µg/mL and 1.73 µM

## CN(C)CCCNc1ncnc2c1C(=O)C(N1CCCCC1)=CC2=O
L1210
  IC50: 0.406 µg/mL and 1.17 µM

## COc1cccc2c1C(=O)c1c(O)c3c(c(O)c1C2=O)C[C@@](O)(C(=O)CO)C[C@@H]3O[C@H]1C[C@H](N)[C@H](O)[C@H](C)O1 [DOXORUBICIN]
L1210
  IC50: 0.028 µg/mL and 48 nM

## COC1=CC(=O)c2ncnc(NCCO)c2C1=O
L1210
  IC50: 1.78 µg/mL and 7.13 µM

## COC1=CC(=O)c2ncnc(NCCCn3cnc4c(N)ncnc43)c2C1=O
L1210
  IC50: > 10 µg/mL and > 24.6 µM

## CCN(CC)CCNc1ncnc2c1C(=O)C(OC)=CC2=O
L1210
  IC50: 0.281 µg/mL and 898 nM

## COC1=CC(=O)c2ncnc(OCCOCCOCCO)c2C1=O
L1210
  IC50: > 10 µg/mL and > 29.6 µM
